The text below walks through data of PMC3836752 (Organic letters, 2013).

For experiment [1], the target named is T1, BamL (Bacillus velezensis, UniProt D3VMM1).
T1 sequence (D3VMM1 1-270): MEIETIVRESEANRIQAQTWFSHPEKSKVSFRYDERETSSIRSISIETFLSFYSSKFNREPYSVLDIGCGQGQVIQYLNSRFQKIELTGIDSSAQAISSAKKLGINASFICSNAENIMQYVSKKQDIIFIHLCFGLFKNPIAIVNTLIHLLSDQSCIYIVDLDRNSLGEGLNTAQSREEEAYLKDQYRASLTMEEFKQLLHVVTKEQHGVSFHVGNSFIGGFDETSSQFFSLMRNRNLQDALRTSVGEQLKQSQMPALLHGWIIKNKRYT
Nature of the experiment: BamL methylation assay, ESI-MS endpoint / LC-MS. It counts as biochemical. To be noted: for conversion into dimethylated product / dimethylation by BamL: condition A: 16 h endpoint assay, BamL in the presence of SAM, ESI-MS/HRMS and LC-MS. The gist of the method:
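Test compounds were incubated with BamL and scored as substrates by conversion of starting material. Two conditions were used: a standard assay, and a more stringent 1 h assay (condition B) with lower enzyme and substrate concentrations for finer resolution of substrate efficiency.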

The target in experiment [2] is T1, BamL. Nature of the experiment: ITC binding assay with BamL. To be noted: for Kd: BamL. The gist of the method:
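Test compounds were titrated with BamL by isothermal titration calorimetry. The binding isotherms were fitted to give Kd and thermodynamic binding parameters. The same titration was applied to a minimal arginine amide ligand.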

The target of experiment [3] is T1, BamL. To be noted: cited from earlier work; for processing by BamL: Arg-containing tetrapeptides as substrate mimics.
The next experiment concerns Bacillus anthracis. To be noted: against Bacillus anthracis; ref 1b; cited from earlier work.

By Kd is commonly meant the equilibrium constant for the complex coming apart. A higher Kd goes with a looser complex. In the case of `C=CCOC(=O)c1csc([C@@H](N)CCCNC(=N)N)n1` [compound 2], on BamL [1], the “conversion into dimethylated product” value is “left detectable levels of unconverted starting material” and the “dimethylation by BamL” value is “dimethylated by BamL”. On BamL [2], this compound displayed a Kd of 2200 nM. Also, at BamL [2] (addition of a single thiazole to Arg-NH2), the “increase in affinity for BamL versus 17 (2 vs. 17)” value was “two orders of magnitude”.
On to `CCOC(=O)c1csc(-c2nc(-c3csc([C@@H](N)CCCNC(=N)N)n3)oc2C)n1` [compound 3], for which, on BamL [1] (3 compared to 2, differences in affinity not solely responsible), the “processing by BamL compared to 2” value is on record as “enhanced processing”. On BamL [1], the “conversion into dimethylated product” value is reported as “full conversion” and the “dimethylation by BamL” value is given as “dimethylated by BamL”. Also, on BamL [1] (condition B: more stringent 1 h assay, lower concentrations of enzyme and substrate, ESI-MS), the “conversion into dimethylated product (reaction completeness)” value is on record as “nearly complete”. Also, the “reaction efficiency with BamL” value on BamL [1] (three azole rings compared with one azole, conditions A and B) was “reaction efficiency increases substantially”. Further, on BamL [2], the “affinity for BamL relative to monoazole 2” value was “marginally higher affinity” and the dissociation constant (Kd) was found to be 1700 nM. The “thermodynamic origin of stronger interaction compared to 2” value at BamL [2] (analysis of Gibbs free energy terms, 3 compared to 2) was “primarily entropically driven”.
For `N=C(N)NCCC[C@H](N)C(N)=O` [compound 17, Arg-NH2], the “conversion to (CH3)2-Arg-NH2 by BamL” value on BamL [3] is on record as “inefficiently converted”.
Consider RAAA, for which, at BamL [3], the “processing by BamL” value was “unprocessed by BamL”.
With RGGG, the “processing by BamL” value on BamL [3] is listed as “unprocessed by BamL”.
As to plantazolicin [PZN], the antibacterial action entry in the experiment on Bacillus anthracis was “highly discriminating antibacterial action against Bacillus anthracis”.
